# According to ChEMBL document CHEMBL3351931, “Synthesis of natural-like acylphloroglucinols with anti-proliferative, anti-oxidative and tube-formation inhibitory activity” (Eur J Med Chem, 2014):
# Active and inactive are the calls of the source. No cut-off for these calls is given here.
# Assays:
# [1] = Antiproliferative activity against human HMEC1 cells after 72 hrs; assay type: functional, cell-based; conditions: HMEC-1, 72 h
# Method in brief: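 SV-40T-transfected HMEC-1 seeded 1.5 × 10³ cells/well in ECGM with 10% FCS, supplement mix and antibiotics, 37 °C, 5% CO2. After 24 h, a reference plate was crystal-violet stained for baseline. The remaining cells were given increasing compound concentrations (DMSO stock) for 72 h, then crystal violet stained and read at 540 nm. 0.1% DMSO in ECGM served as negative control. IC50 ± SD from three independent experiments with different passages, hexaplicates per concentration.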
# [2] = Antioxidant activity in phosphate buffer assessed as trolox equivalents ratio at pH 7.4 after 15 mins by ORAC-fluorescein assay; assay type: physicochemical; conditions: pH 7.4, 0.25 h
# Method in brief: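 ORAC-FL: fluorescein probe (final 300 nM) in 75 mM phosphate buffer pH 7.4; antioxidant (test compounds 1–5 µM, five concentrations; Trolox 1–8 µM standards) preincubated with fluorescein 15 min at 37 °C. Reaction started with AAPH (final 12 mM). Fluorescence read every min for 80 min (ex 485/em 536 nm). AUC converted to Trolox equivalents; quadruplicate, ≥4 independent assays.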
# HMEC-1 [3] = experiment: Antiangiogenic activity in HMEC1 assessed as inhibition of tube formation at 12.5 to 100 uM after 19 hrs by matrigel assay; assay type: functional; conditions: Homo sapiens
# HMEC-1 [4] = experiment: Antiangiogenic activity in HMEC1 assessed as inhibition of tube formation at 6.25 to 50 uM after 19 hrs by matrigel assay; assay type: functional; conditions: Homo sapiens
SMILES,Ratio [2],IC50 [1] [µM],inhibition (HMEC-1 [3]),inhibition (HMEC-1 [4])
CC(=O)c1c(O)cc(O)c2c1OC(C)(CCC=C(C)C)CC2 (stereo not drawn),0.8,20.3,–,–
COc1cc(C(=O)c2c(O)cc3c(c2O)CCC(C)(C)O3)cc(OC)c1OC,–,51.5,–,–
CCC(C)C(=O)c1c(O)cc(O)c2c1OC(C)(CCC=C(C)C)CC2 (stereo not drawn),0.3,–,–,–
CCC(C)C(=O)c1c(O)cc2c(c1O)CCC(C)(C)O2 (stereo not drawn),1.2,29.3,–,–
CC1(C)CCc2c(cc(O)c(C(=O)c3cc(O)cc(O)c3)c2O)O1,3,25.5,–,–
COc1cc(C(=O)c2c(O)cc3c(c2O)CCC(C)(C)O3)cc(OC)c1O,3,23.9,–,–
CC1(C)CCc2c(cc(O)c(C(=O)c3ccc(O)c(O)c3)c2O)O1,2.8,0.88,–,–

# Second part, led by results:
Ratio [2],SMILES,IC50 [1] [µM],inhibition (HMEC-1 [3]),inhibition (HMEC-1 [4])
1.1,COc1ccc(C(=O)c2c(O)cc3c(c2O)CCC(C)(C)O3)cc1,43.4,–,–
1.3,COc1ccc(C(=O)c2c(O)cc3c(c2O)CCC(C)(C)O3)cc1OC,48,Active,–
1,CC(=O)c1c(O)cc(O)c(C/C=C(\C)CCC=C(C)C)c1O,22.5,–,–
0.6,CCC(=O)c1c(O)cc(O)c(C/C=C(\C)CCC=C(C)C)c1O,22.4,–,–
2.3,COc1cc(O)c(CC=C(C)C)c(O)c1C(=O)/C=C/c1ccc(O)cc1 [XANTHOHUMOL],–,–,–
2.1,COc1cc(C(=O)c2c(O)cc3c(c2O)CCC(C)(C)O3)cc(O)c1O,7.6,–,–
6.6,CC1(C)CCc2c(cc(O)c(C(=O)c3ccc(O)cc3)c2O)O1,53.8,–,–
0.8,CC(C)=CCC/C(C)=C/Cc1c(O)cc(O)c(C(=O)C(C)C)c1O,21,–,–
0.4,CCC(C)C(=O)c1c(O)cc(O)c(C/C=C(\C)CCC=C(C)C)c1O (stereo not drawn),11,–,Active
0.3,CCCC(C)C(=O)c1c(O)cc(O)c(C/C=C(\C)CCC=C(C)C)c1O (stereo not drawn),8.7,–,–
